In ChEMBL document CHEMBL1130283, “Synthesis and structure-activity relationships of nonaromatic taxoids: effects of alkyl and alkenyl ester groups on cytotoxicity” (J Med Chem, 1997) one finds IC50 data, which are given here for eleven compounds.

Common to all, as to format: functional, cell-based
One assay has as its system MCF7. The assay can be described thus: Inhibition of the growth against human mammary carcinoma (MCF-7) cell line after 72 hr exposure. Conditions: MCF7, 72 h. Put shortly: (§1)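 SRB assay. Cells were seeded at 400/well, allowed to attach overnight, and grown in RPMI-1640 with 5% FBS and 5% Nu serum. Compounds were dissolved in DMSO, diluted in medium and applied to triplicate wells for 72 h. Cells were fixed with cold 50% TCA (1 h, 4 °C), stained with 0.4% SRB for 5 min, rinsed with 0.1% acetic acid and solubilized in 10 mM Tris pH 10.5. OD was read at 570 nm. IC50 came from a weighted sigmoid-Emax nonlinear fit.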

In another assay the test system is MCF7R. The assay is described as follows: Inhibition of the growth against human mammary carcinoma 180 fold resistant to doxorubicin (MCF-7-R) cell line after 72 hr exposure.
Another assay deals with A121. The assay can be described thus: Inhibition of the growth against human Ovarian Carcinoma (A121) cell line after 72 hr exposure. Conditions: A121, 72 h. Put shortly: as §1
The next assay relates to A549. The assay can be described thus: Inhibition of the growth against human non-small-lung carcinoma (A549) cell line after 72 hr exposure. Conditions: A549, 72 h.
The next assay has as its system HT-29. The assay can be described thus: Inhibition of the growth against human Colon Carcinoma (HT-29) cell line after 72 hr exposure. Conditions: HT-29, 72 h. Put shortly: as §1

Where only a bound is given, the exact number is not on record here.

As usually defined, the IC50 is the concentration at which inhibition is half-maximal. As for `CC(=O)OC1C(=O)C2(C)C(O)CC3OCC3(OC(C)=O)C2C(OC(=O)C=C(C)C)C2(O)CC(OC(=O)C(O)C(CC(C)C)NC(=O)OC(C)(C)C)C(C)=C1C2(C)C` (stereo not given), the IC50 was 84 nM in the assay with MCF7; more than 1000 nM in the assay on MCF7R; 54 nM in the assay with A121; 30 nM in the assay with A549; 89 nM with HT-29.

Turning to `CC(=O)OC1C(=O)C2(C)C(O)CC3OCC3(OC(C)=O)C2C(OC(=O)C2CCCCC2)C2(O)CC(OC(=O)C(O)C(C=C(C)C)NC(=O)OC(C)(C)C)C(C)=C1C2(C)C` (stereo not given), the IC50 in the assay with MCF7 worked out at 0.5 nM; in the assay on MCF7R, 26 nM; with A121, 1.5 nM; with A549, 1.3 nM; in the assay with HT-29 it was 1.7 nM.

For the compound `CC(=O)OC1C(=O)C2(C)C(O)CC3OCC3(OC(C)=O)C2C(OC(=O)CC(C)C)C2(O)CC(OC(=O)C(O)C(CC(C)C)NC(=O)OC(C)(C)C)C(C)=C1C2(C)C` (stereo not given), the IC50 in the assay with MCF7 was 43 nM; with MCF7R, 1080 nM; in the assay on A121, 55 nM; in the assay with A549, 47 nM; in the assay on HT-29, 52 nM.

Consider `CC(=O)OC1C(=O)C2(C)C(O)CC3OCC3(OC(C)=O)C2C(OC(=O)C=C(C)C)C2(O)CC(OC(=O)C(O)C(NC(=O)OC(C)(C)C)c3ccccc3)C(C)=C1C2(C)C` (stereo not given), for which the IC50 was 1.1 nM in the assay on MCF7; 140 nM in the assay with MCF7R; 2.7 nM in the assay on A121; 2.9 nM in the assay on A549; 3.5 nM in the assay with HT-29.

Consider `C/C=C/C(NC(=O)OC(C)(C)C)C(O)C(=O)OC1CC2(O)C(OC(=O)C3CCCCC3)C3C4(OC(C)=O)COC4CC(O)C3(C)C(=O)C(OC(C)=O)C(=C1C)C2(C)C` (stereo not given), for which the IC50 in the assay with MCF7 was found to be 3.2 nM; with MCF7R, 446 nM; in the assay with A121, 6.6 nM; in the assay on A549 it was 12 nM; in the assay with HT-29 it was 8.5 nM.

For the compound `CC(=O)OC1C(=O)C2(C)C(O)CC3OCC3(OC(C)=O)C2C(OC(=O)C2CCCCC2)C2(O)CC(OC(=O)C(O)C(CC(C)C)NC(=O)OC(C)(C)C)C(C)=C1C2(C)C` (stereo not given), the IC50 turned out to be 1.8 nM with MCF7; 57 nM in the assay with MCF7R; 3.2 nM in the assay on A121; 7.7 nM in the assay with A549; 5.6 nM in the assay with HT-29.

Consider `CC(=O)O[C@H]1C(=O)[C@@]2(C)[C@H]([C@H](OC(=O)c3ccccc3)[C@]3(O)C[C@H](OC(=O)[C@H](O)[C@H](C=C(C)C)NC(=O)OC(C)(C)C)C(C)=C1C3(C)C)[C@]1(OC(C)=O)CO[C@@H]1C[C@@H]2O`, for which the IC50 with MCF7 amounted to 0.6 nM; with MCF7R, 12 nM; in the assay on A121 it was 0.5 nM; in the assay with A549 it was 0.3 nM; in the assay with HT-29, 0.6 nM.

Regarding `CC(=O)OC1C(=O)C2(C)C(O)CC3OCC3(OC(C)=O)C2C(OC(=O)CC(C)C)C2(O)CC(OC(=O)C(O)C(C=C(C)C)NC(=O)OC(C)(C)C)C(C)=C1C2(C)C` (stereo not given), the IC50 in the assay on MCF7 stood at 11 nM; with MCF7R it was 589 nM; in the assay on A121, 17 nM; in the assay on A549 it was 14 nM; with HT-29, 16 nM.

On to `CC(=O)OC1C(=O)C2(C)C(O)CC3OCC3(OC(C)=O)C2C(OC(=O)C2CCCCC2)C2(O)CC(OC(=O)C(O)C(NC(=O)OC(C)(C)C)c3ccccc3)C(C)=C1C2(C)C` (stereo not given), for which the IC50 in the assay on MCF7 came out at 1.8 nM; in the assay with MCF7R, 412 nM; in the assay with A121, 4.8 nM; with A549, 5.7 nM; in the assay on HT-29, 5.6 nM.

Consider `CC(=O)OC1C(=O)C2(C)C(O)CC3OCC3(OC(C)=O)C2C(OC(=O)C=C(C)C)C2(O)CC(OC(=O)C(O)C(C=C(C)C)NC(=O)OC(C)(C)C)C(C)=C1C2(C)C` (stereo not given), for which the IC50 came to 0.5 nM in the assay on MCF7; 38 nM in the assay on MCF7R; 0.9 nM in the assay with A121; 0.9 nM with A549; 1.4 nM in the assay with HT-29.

Regarding `CC(=O)OC1C(=O)C2(C)C(O)CC3OCC3(OC(C)=O)C2C(OC(=O)C2CCCCC2)C2(O)CC(OC(=O)C(O)C(NC(=O)OC(C)(C)C)C3CCCCC3)C(C)=C1C2(C)C` (stereo not given), the IC50 in the assay on MCF7 was 10 nM; in the assay with MCF7R it was 591 nM; with A121, 43 nM; in the assay on A549, 49 nM; in the assay on HT-29, 59 nM.
